Assay results reported in publication PMC3951241 (Journal of medicinal chemistry, 2013).
Like-named read-outs stand apart in the source and are kept apart here.

Key:
[1] = target: rat wild type α1β2γ2L GABAA receptors (Rattus norvegicus, UniProt P62813+P63138); experiment: Single-channel recordings in HEK 293 cells; assay type: cell-based; conditions: 50 μM GABA + 20 μM compound; for OT long, mean duration of the longest-lived intracluster open time component: 4-7 patches
Procedure, shortened: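 Single-channel currents from the rat wild-type α1β2γ2L GABAA receptor, activated by 50 μM GABA alone (control) or with 20 μM test compound; 4-7 patches per condition. Intracluster open-time histograms were fitted to sums of two or three exponentials, and closed-time histograms to three. Mean duration and fraction of the longest open component, and fraction of the longest closed component, were analysed statistically.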

[2] = tested on: mice; experiment: Anesthesia; assay type: in vivo, mouse; conditions: tail vein injection
Procedure, shortened: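 Mice received test compound by tail vein injection, dissolved in 22.5% aqueous 2-(hydroxypropyl)-β-cyclodextrin. Lower doses were made by serial dilution of the 8 mg/kg stock solution with 0.9% saline. Anesthesia was scored as loss of righting reflex (LRR), and LRR duration was recorded at each dose.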

[3] = tested on: tadpoles; conditions: cited from earlier work
[4] = tested on: tadpoles; experiment: Tadpole loss of righting reflex; assay type: in vivo; conditions: for EC50: read-out: Tadpole LSR EC50; for tadpole LRR EC50: loss of righting reflex, None = no effect at 10 μM; for tadpole LRR EC50 / Tadpole LSR EC50: ± SEM; for Tadpole LSR EC50: loss of swimming reflex, None = all animals had a swimming response at 10 μM test compound
[5] = tested on: picrotoxin binding site on the heterogeneous GABAA receptors found in rat brain membranes; experiment: [35S]TBPS displacement from rat brain membranes; conditions: comparison of IC50 values
[6] = tested on: mice; conditions: tail vein injection, previously found ref 15, cited from earlier work

CO[C@H]1[C@H]2CC[C@H]3[C@@H]4CC(=O)C[C@]4(C)CC[C@@H]3[C@]2(C)CC[C@@H]1O (single isomer, unassigned) [ent-9, (3β,4α,5β,8α,9β,10α,13α,14β)-3-Hydroxy-4-methoxyandrostan-16-one]
OT long, mean duration of the longest-lived intracluster open time component [1]: 17.7 ± 6.6 ms | closed time, first listed component, duration ([1]; sample patch of Figure 3): 0.24 ms | closed time, first listed component, fraction ([1]; sample patch of Figure 3): 67% | closed time, second listed component, fraction ([1]; sample patch of Figure 3): 28% | closed time, third listed component, duration ([1]; sample patch of Figure 3): 14.3 ms | closed time, third listed component, fraction ([1]; sample patch of Figure 3): 6% | open time, first listed component, duration ([1]; sample patch of Figure 3): 0.80 ms | open time, first listed component, fraction ([1]; sample patch of Figure 3): 52% | open time, second listed component, duration ([1]; sample patch of Figure 3): 30.3 ms | open time, second listed component, fraction ([1]; sample patch of Figure 3): 48% | duration of LRR in mice ([2]; 2 mg/kg (threshold dose)): about 1 min | duration of LRR in mice ([2]; 4 mg/kg): about 5 min | duration of LRR in mice ([2]; 8 mg/kg): about 9 min | threshold dose for LRR in mice [2]: 2 mg/kg

CC(=O)[C@H]1CC[C@H]2[C@@H]3CC[C@H]4C[C@H](O)CC[C@]4(C)[C@H]3CC[C@]12C [compound 5, allopregnanolone]
EC50 ([3]; read-out: Tadpole LSR EC50, loss of swimming reflex, literature values ref 46): 5.5 ± 0.5 µM | EC50 ([3]; read-out: tadpole LRR EC50, loss of righting reflex, literature values ref 46): 0.42 ± 0.04 µM

CO[C@@H]1C[C@]2(C)[C@H](CC[C@@H]3[C@@H]2CC[C@@]2(C)C(=O)CC[C@@H]32)C[C@H]1O (single isomer, unassigned) [ent-2, (2α,3β,5β,8α,9β,10α,13α,14β)-3-Hydroxy-2-methoxyandrostan-17-one]
EC50 [4]: > 10 µM | fold decrease in [35S]TBPS displacement potency relative to ent-1 [5]: about 21 fold

CO[C@H]1C[C@@]2(C)[C@@H](CC[C@@H]3[C@@H]2CC[C@]2(C)C(=O)CC[C@@H]32)C[C@@H]1O [compound 2, (2β,3α,5α)-3-Hydroxy-2-methoxyandrostan-17-one]
EC50 [4]: > 10 µM | fold decrease in [35S]TBPS displacement potency relative to steroid 1 [5]: about five

CO[C@H]1[C@H](O)CC[C@]2(C)[C@H]3CC[C@]4(C)C(=O)CC[C@H]4[C@@H]3CC[C@@H]12 [compound 3, (3α,4β,5α)-3-Hydroxy-4-methoxyandrostan-17-one]
tadpole LRR EC50 [4]: None | Tadpole LSR EC50 [4]: None

CC(=O)[C@H]1CC[C@H]2[C@@H]3CC[C@H]4C[C@H](O)CC[C@]4(C)[C@H]3C(=O)C[C@]12C [compound 6, alphaxalone]
EC50 ([3]; read-out: Tadpole LSR EC50, loss of swimming reflex, literature values ref 48): 5.48 ± 0.11 µM | EC50 ([3]; read-out: tadpole LRR EC50, loss of righting reflex, literature values ref 48): 1.12 ± 0.14 µM | duration of LRR in mice ([6]; 8 mg/kg): less than 1 min | threshold dose for LRR in mice [6]: 8 mg/kg | duration of LRR in mice ([2]; 16 mg/kg): about 4 min

C[C@]12CC[C@@H](O)C[C@@H]1CC[C@@H]1[C@@H]2CC[C@]2(C)C(=O)CC[C@@H]12 [compound 1, Androsterone]
EC50 ([3]; read-out: tadpole LRR EC50, loss of righting reflex, literature values ref 9): 3.38 ± 0.9 µM

O=C1C[C@@H]2CC[C@H]3[C@@H](CC[C@@H]4C[C@@H](O)CC[C@H]43)[C@@H]2C1 (single isomer, unassigned) [ent-12, (3β,5β,8α,9β,10α,13α,14β)-3-Hydroxygonan-16-one]
OT long, mean duration of the longest-lived intracluster open time component [1]: 11.5 ± 3.3 ms | closed time, first listed component, duration ([1]; sample patch of Figure 3): 0.25 ms | closed time, first listed component, fraction ([1]; sample patch of Figure 3): 54% | closed time, second listed component, duration ([1]; sample patch of Figure 3): 2.0 ms | closed time, second listed component, fraction ([1]; sample patch of Figure 3): 24% | closed time, third listed component, duration ([1]; sample patch of Figure 3): 27.8 ms | closed time, third listed component, fraction ([1]; sample patch of Figure 3): 22% | open time, first listed component, duration ([1]; sample patch of Figure 3): 0.29 ms | open time, first listed component, fraction ([1]; sample patch of Figure 3): 29% | open time, second listed component, duration ([1]; sample patch of Figure 3): 2.1 ms | open time, second listed component, fraction ([1]; sample patch of Figure 3): 23% | open time, third listed component, duration ([1]; sample patch of Figure 3): 13.2 ms | open time, third listed component, fraction ([1]; sample patch of Figure 3): 48% | tadpole LRR EC50 [4]: neither LRR nor LSR and None | Tadpole LSR EC50 [4]: neither LRR nor LSR and None

C[C@@]12CC[C@H]3[C@@H](CC[C@@H]4C[C@@H](O)CC[C@]43C)[C@@H]1CC(=O)C2 (single isomer, unassigned) [ent-7, (3β,5β,8α,9β,10α,13α,14β)-3-Hydroxyandrostan-16-one]
OT long, mean duration of the longest-lived intracluster open time component [1]: 12.4 ± 3.4 ms | closed time, first listed component, duration ([1]; sample patch of Figure 3): 0.27 ms | closed time, first listed component, fraction ([1]; sample patch of Figure 3): 71% | closed time, second listed component, duration ([1]; sample patch of Figure 3): 2.1 ms | closed time, second listed component, fraction ([1]; sample patch of Figure 3): 24% | closed time, third listed component, duration ([1]; sample patch of Figure 3): 25.0 ms | closed time, third listed component, fraction ([1]; sample patch of Figure 3): 5% | open time, first listed component, duration ([1]; sample patch of Figure 3): 0.64 ms | open time, first listed component, fraction ([1]; sample patch of Figure 3): 39% | open time, second listed component, duration ([1]; sample patch of Figure 3): 10.9 ms | open time, second listed component, fraction ([1]; sample patch of Figure 3): 61% | fold lower tadpole LRR EC50 relative to ent-1 ([4]; comparison of EC50 values): ~ three | fold lower tadpole LSR EC50 relative to ent-1 ([4]; comparison of EC50 values): ~ three | duration of LRR in mice ([2]; 8 mg/kg): about 3 min | duration of LRR in mice ([2]; 16 mg/kg): about 7 min | fold increase in [35S]TBPS displacement potency relative to ent-1 [5]: about four

C[C@]12CC[C@@H](O)C[C@@H]1CC[C@@H]1[C@@H]2C(=O)C[C@]2(C)/C(=C\C#N)CC[C@@H]12 [compound 4, [3α,5α,17(20)Z]-3-Hydroxy-11-oxopregn-17(20)-ene-21-nitrile]
EC50 ([3]; read-out: Tadpole LSR EC50, loss of swimming reflex, literature values ref 15): 5.48 ± 0.2 µM | EC50 ([3]; read-out: tadpole LRR EC50, loss of righting reflex, literature values ref 15): 1.44 ± 0.2 µM

CO[C@@H]1C[C@]2(C)[C@H](CC[C@H]3[C@@H]4CC(=O)C[C@]4(C)CC[C@@H]32)C[C@H]1O (single isomer, unassigned) [ent-8, (2α,3β,5β,8α,9β,10α,13α,14β)-3-Hydroxy-2-methoxyandrostan-16-one]
fold higher tadpole LRR EC50 relative to ent-7 ([4]; comparison of EC50 values): ~ five | fold higher tadpole LSR EC50 relative to ent-7 ([4]; comparison of EC50 values): ~ five | fold decrease in [35S]TBPS displacement potency relative to ent-7 [5]: about 37 fold
